Screens: PubChem, several laboratories
Compounds with a hit are over-represented: about 2.2% of the library has one in this group of screens.
PPC-1+TRAIL kill – kills PPC-1 cancer cells in the presence of TRAIL; PPC-1 cells + TRAIL, ATPLite viability luminescence; cell killing (% activity), % at 4 µM or 5 µM; 0.41% of 220,000 active;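 active = cell killing above 50% in the first pass at 4 µM, then a duplicate retest at 5 µM averaging 50% or more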;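 note: plate controls were cells with TRAIL plus DMSO for no effect and medium-only wells lacking cells for full effect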
TRAIL sens C8 – caspase-8 TRAIL sensitization; NB7+C8 cells + TRAIL, ATPlite viability luminescence; inhibition (viability loss, TRAIL sensitization), % at 10 µM; 1% of 360,000 active; AID 624354;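 active = compounds causing at least 50% loss of cell viability in the single-dose screen, relative to plate controls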
FLuc act counter – firefly luciferase counter-screen for stimulation assays; P08659; ATPlite luciferase biochemical, luminescence, 10 min; 0 = ATP-free wells, 1 = DMSO control; activation factor at 10 µM; 200,000 tested, under 10 active; AID 1027;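 active = luciferase activation factor, scaled between plate controls, of at least 2 with compound at 10 µM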
Target sequence (P08659 whole entry, looked up): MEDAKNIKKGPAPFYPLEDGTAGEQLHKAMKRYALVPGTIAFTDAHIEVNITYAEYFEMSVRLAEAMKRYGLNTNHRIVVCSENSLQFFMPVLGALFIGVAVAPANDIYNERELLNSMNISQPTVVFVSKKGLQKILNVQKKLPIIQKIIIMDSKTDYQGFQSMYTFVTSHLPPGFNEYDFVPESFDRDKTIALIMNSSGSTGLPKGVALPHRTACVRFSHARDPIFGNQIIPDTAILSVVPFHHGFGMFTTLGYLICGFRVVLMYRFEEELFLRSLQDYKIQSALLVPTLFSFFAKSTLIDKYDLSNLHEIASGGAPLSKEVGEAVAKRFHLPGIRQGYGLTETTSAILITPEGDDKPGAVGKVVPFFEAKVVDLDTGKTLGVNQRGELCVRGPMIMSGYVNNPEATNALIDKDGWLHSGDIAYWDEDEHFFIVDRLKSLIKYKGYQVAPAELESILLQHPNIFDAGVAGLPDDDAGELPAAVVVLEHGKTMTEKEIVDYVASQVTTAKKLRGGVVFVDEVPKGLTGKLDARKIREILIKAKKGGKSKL
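Assay system: Luciferase/luciferin detection reagent, cell-free biochemical luciferase assay / Also added: ATP substrate / Schedule: 10 min at ambient temperature / Measured by: luminescence measurement of luciferase light output / Benchmarks: low control with PBS replacing ATP, high control enzyme plus ATP without compound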
FLuc inhib CS – inhibits firefly luciferase, flagging false hits in luciferase inhibition screens. P08659. 1.5% of 200,000 active. AID 1006. inhibition, % at 10 µM. ATPLite firefly luciferase biochemical luminescence, 10 min;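 active = inhibition above about 50% when tested at 10 µM, limit read from the data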
APP 5'UTR act – APP 5'UTR luciferase reporter activation; SH-SY5Y APP 5'UTR luciferase reporter, luminescence; zero percent = DMSO vehicle wells; activation, % at 2 µM; 1% of 190,000 active; AID 1276;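 active = activation above a set limit, based on mean plus 3 SD of controls, cut at about 140% in these data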
NF-kB expr up – compounds increasing NF-kB expression in human neuronal cells | NF-kB reporter expression; hits give high values | fold change at 12.5 µM | 1.6% of 190,000 active | AID 1239; in the data active = fold change above about 3.3
PPC1 cytotox – kills PPC-1 cells. shares compounds with PPC-1+TRAIL kill. PPC-1 viability, ATPlite luminescence, overnight. cytotoxicity, % at 5 µM. 50% of 1,200 active. AID 1447;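 active = reconfirmed compounds whose average cytotoxicity reaches 50% or more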;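 note: 0% = DMSO-treated cells and 100% = wells holding medium but no cells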
* marks the source's active call; other numbers are inactive results; x = no result shown.

SMILES	PPC-1+TRAIL kill	TRAIL sens C8	FLuc act counter	FLuc inhib CS	APP 5'UTR act	NF-kB expr up	PPC1 cytotox
CCn1c(-c2ccc(N(C)C)cc2)nc2ccccc21	60*	65*	0.2	85*	96	2.9	60*
O=C1NC[C@H](CCCCN2C[C@H](Cc3ccccc3)N(CCC3CCCCC3)C(=O)C2=O)N(Cc2ccccc2)C1=O	x	7	x	x	x	x	x
CCC(=O)Nc1ccccc1C(=O)OCC(=O)c1ccc2ccccc2c1	6	1	1	0	1	0.51	x
O=C(N/N=C/c1ccc([N+](=O)[O-])cc1)c1[nH]ncc1Br	27	49	0.4	60*	94	1.6	26
O=C1C2C(C(=O)N1/N=C/c1ccc([N+](=O)[O-])o1)C1C=CC2C12CC2 (stereo not given)	14	10	1.1	-8	-12	1	x
CCCc1nc2ccc(Cl)cn2c1Cc1ccsc1	x	-1	x	x	x	x	x
CCNC(=O)C[C@@H]1CC[C@@H]2NC[C@@H](O)COC[C@H]2O1	x	-8	x	x	x	x	x
CCN(CC)c1ccc(N=Cc2cc(Br)ccc2O)cc1	-1	-6	0.9	11	-12	1.2	11
COC(=O)c1ccc2nc(-c3cccc(N)c3)cn2c1	66*	72*	0.1	90*	56	2.1	67*
COCCNC(=O)C1(C)CCCN(Cc2cc3ccccc3o2)C1 (stereo not given)	x	-3	x	x	x	x	x
Brc1ccc(N=Nc2ccc3ccccc3n2)cc1	94*	92*	x	x	x	x	93*
CCCc1ccc(-c2ccc(-c3noc(-c4ccncc4)n3)cc2)nc1	x	43	x	x	x	x	x
CCOc1ccc(-c2nc3ccccc3c(=O)o2)cc1	54*	68*	0.3	68*	112	6.3*	56*
Cc1cc(NCCCN2CCOCC2)n2ncc(-c3ccc(Cl)cc3)c2n1	-19	27	1	-1	47	1.1	x
Oc1cccc2ccc(/C=C/c3cccs3)nc12	20	22	0.7	33	148*	3.2	x
CSCCNC(=O)C1(C)CCN1C(=O)CCc1ccccc1 (stereo not given)	x	6	x	x	x	x	x
CCCCCCn1c(=O)n2n(c1=O)[C@@H]1CN(S(=O)(=O)c3ccc(C)cc3)C[C@]1(O)[C@@H](OC(=O)Nc1c(C)noc1C)C2	x	3	x	x	x	x	x
Cc1ccccc1-c1csc(C(O)c2ccc(F)c(F)c2)n1 (stereo not given)	x	-3	x	x	x	x	x
CCC(CC)C(=O)N1c2ccc(F)cc2CCC1C (stereo not given)	2	-4	1.1	-6	8	1.1	x
Cc1cnc(NC(=O)c2sc3ccccc3c2Cl)s1	70*	82*	0.1	93*	107	4.6*	68*
O=C(Nc1ccc(F)cc1)C(CCc1ccccc1)N1CCN(c2ccncc2)CC1 (stereo not given)	x	0	x	x	x	x	x
Cc1cc(NC(=O)COC(=O)c2ccccc2Cl)no1	x	-16	x	x	x	x	x
Cc1cc(C)cc(C(O)c2ncc(-c3ccc(F)cc3)[nH]2)c1 (stereo not given)	x	-2	x	x	x	x	x
COc1cccc(/C=N/Nc2ncnc(N)c2[N+](=O)[O-])c1OC	-2	43	0.2	78*	86	1.7	x
N/C(=N\OC(=O)COc1ccc2ccccc2c1Br)c1ccccn1	10	17	1	4	67	x	x
SMILES	PPC-1+TRAIL kill	TRAIL sens C8	FLuc act counter	FLuc inhib CS	APP 5'UTR act	NF-kB expr up	PPC1 cytotox
Cc1cccc(C)c1NC(=O)CNC(=O)c1cn(-c2ccccc2)nc1-c1ccccc1	x	8	x	x	x	x	x
O=C(N/N=C/c1cccnc1)c1ccc2c(c1)OCCO2	55*	81*	0.1	91*	39	1.2	59*
Cc1csc(Nc2ccc(C(=O)O)cc2)n1	-4	12	x	x	x	x	x
O=[N+]([O-])c1ccc(-c2cnc3ccccc3n2)cc1	x	-2	x	x	x	x	x
CCOc1ccc(-c2cn3ccccc3n2)cc1	91*	84*	0	97*	207*	4.8*	89*
c1ccc(-c2cn3nc4c(nc3n2)CCCC4)cc1	7	36	0.1	86*	148*	2.4	x
CCOc1ccccc1N(CC)C(=O)c1cc2c(s1)-c1ccccc1S(=O)(=O)C2	x	-1	x	x	x	x	x
C#CC(=O)N(c1cc(OC)ccc1OC)C(C(=O)NC1CCCC1)c1cccs1 (stereo not given)	98*	91*	1.1	-6	-11	0.17	98*
CC(C)OC(=O)c1ccc2ccc(-c3ccccc3)nc2c1	x	33	x	x	x	x	x
O=C(NCC1CCCO1)c1ccc2c3n(nc2c1)-c1ccccc1CO3 (stereo not given)	42	51*	x	x	x	x	x
COc1ccc2oc(C(=O)Nc3ccccn3)c(C)c2c1	x	62*	x	x	x	x	x
CCC(CC)C(=O)N(C)c1c(C)nc2c(OCc3ccc(C#N)cc3)cccn12	x	-13	x	x	x	x	x
COc1ccc(CN2C[C@@H](CO)O[C@@H](n3cnc4c(N5CCOCC5)ncnc43)C2)cc1	x	6	x	x	x	x	x
CCOc1ccc(-c2cc(C(=O)Nc3cc(OC)c(OC)c(OC)c3)[nH]n2)c(C)c1	x	-8	x	x	x	x	x
CCOC(=O)c1cnc2c(-c3ccccc3)cnn2c1N	53*	66*	0.3	75*	124	7.4*	55*
Cc1cccc(C(=O)Nc2ccn(C)n2)c1	x	14	x	x	x	x	x
O=c1[nH]c(C2CC2)nc2sc3c(c12)CCCC3	0	-1	1	1	-19	x	x
C[C@H](CO)N1C[C@H](C)[C@H](CN(C)S(C)(=O)=O)OCc2cnnn2CCCC1=O	x	-6	x	x	x	x	x
COc1cc(/C=C(/C#N)c2nc3ccccc3[nH]2)ccc1OCC(=O)Nc1ccccc1C	19	87*	1	-2	17	1.1	-2
COc1ccccc1C(=O)Nc1ccc(-c2nnn(CC(=O)N3CCN(C(=O)c4ccco4)CC3)n2)cc1	6	6	0.8	18	6	0.87	x
CCOC(=O)c1cnc2c(N=Nc3ccccc3)c(N)nn2c1N	58*	69*	0.3	70*	20	1.6	59*
Cc1cc(C)cc(C(=O)Nc2nnc(SCC(=O)N3CCCc4ccccc43)s2)c1	18	8	1	1	-2	1.1	x
O=c1c2c(-c3ccccc3)csc2nc2c3ccccc3c(NCCN3CCOCC3)nn12	-6	72*	1	0	13	2.3	6
O=C(O)c1ccc2c(c1)C(=O)N(c1cccc(-c3nc4ccccc4s3)c1)C2=O	39	49	0.7	34	36	1.5	37
c1ccc(CCNc2nc(-c3ccncc3)cs2)cc1	11	0	1	2	22	1.7	x
